Measurements from different studies.
Compare with care: the assays were run in different laboratories.
PADI4: Protein-arginine deiminase type-4 (PADI4, Homo sapiens, UniProt Q9UM07)
Pancreatic alpha-amylase: Pancreatic alpha-amylase (Homo sapiens, UniProt P04746)
HDAC9: Histone deacetylase 9 (HDAC9, Homo sapiens, UniProt Q9UKV0)
MAOB: Amine oxidase [flavin-containing] B (MAOB, Homo sapiens, UniProt P27338)
ALDH1A3: Retinaldehyde dehydrogenase 3 (ALDH1A3, Homo sapiens, UniProt P47895)
GLO1: Lactoylglutathione lyase (GLO1, Homo sapiens, UniProt Q04760)
CA9: Carbonic anhydrase 9 (CA9, Homo sapiens, UniProt Q16790)
CHRM4: Muscarinic acetylcholine receptor M4 (CHRM4, Homo sapiens, UniProt P08173)

N=C(CCl)NCCC[C@H](NC(=O)c1ccc2cc(B(O)O)ccc2c1)c1nc2ccccc2[nH]1
IC50 (PADI4; enzyme activity, inhibitor, fluorescence; with preincubation): 295 nM

COc1cc(/C=N/NC(=S)N/N=C/c2ccc(Br)s2)ccc1Oc1ccnc2cc(Cl)ccc12
IC50 (Pancreatic alpha-amylase; enzyme activity, inhibitor, absorbance): 39100 nM

Cc1ccc(COc2ccc3ccc(C(=O)N[C@@H](CCCNC(=N)CCl)C(=O)NCc4ccccc4)cc3c2)cc1
IC50 (PADI4; enzyme activity, inhibitor, fluorescence; with preincubation): 2190 nM

COc1ccc(N(Cc2nc(-c3ccc(F)cc3)cs2)C(=O)CCCCCC(=O)NO)cc1
IC50 (HDAC9; enzyme activity, inhibitor): > 10000 nM

O=C(Nc1ccc(F)c(Br)c1)c1ccc2c(c1)C(=O)NC2=O
IC50 (MAOB; enzyme activity, inhibitor): 11 nM

N=C(CCl)NCCC[C@H](NC(=O)c1cccc(-c2ccc(B(O)O)cc2)c1)c1nc2ccccc2[nH]1
IC50 (PADI4; enzyme activity, inhibitor, fluorescence; with preincubation): 588 nM

OC[C@H]1O[C@@H](Oc2ccc(O)c3cccc(O)c23)[C@H](O)[C@@H](O)[C@@H]1O
IC50 (ALDH1A3; enzyme activity, inhibitor): < 10000 nM

O=C(N[C@@H](CSCc1nc2cc([N+](=O)[O-])ccc2[nH]1)C(=O)NO)c1ccccc1
IC50 (GLO1; enzyme activity, inhibitor): 454000 nM

O=C(NO)c1ccc(Cn2cnc3c(Nc4ccc(Cl)cc4)ncnc32)cc1
IC50 (HDAC9; enzyme activity, inhibitor): 385 nM

COc1cc(/C=N/NC(=S)N/N=C/c2ccc(Cl)cc2)ccc1Oc1ccnc2cc(Cl)ccc12
IC50 (Pancreatic alpha-amylase; enzyme activity, inhibitor, absorbance): 44100 nM

N=C(CCl)NCCC[C@H](NC(=O)c1ccc(B(O)O)cc1)c1nc2ccccc2[nH]1
IC50 (PADI4; enzyme activity, inhibitor, fluorescence; with preincubation): 2200 nM

COc1cc(/C=N/NC(=S)N/N=C\c2ccc(Cl)c(Cl)c2)ccc1Oc1ccnc2cc(Cl)ccc12
IC50 (Pancreatic alpha-amylase; enzyme activity, inhibitor, absorbance): 45700 nM

O=C(Nc1cc(Cl)cc(Cl)c1)c1ccc2c(c1)C(=O)NC2=O
IC50 (MAOB; enzyme activity, inhibitor): 55 nM

CN(C)c1ccc2cc(C(=O)N[C@@H](CCCNC(=N)CCl)c3nc4ccccc4[nH]3)ccc2c1
IC50 (PADI4; enzyme activity, inhibitor, fluorescence; with preincubation): 1060 nM

CN1CCN(c2nc(-c3cc4cc(Br)ccc4oc3=O)cs2)CC1
IC50 (CA9; enzyme activity, inhibitor): 1350 nM

COc1ccc(N(Cc2csc(-c3ccc(Br)cc3)n2)C(=O)CCCCCC(=O)NO)cc1
IC50 (HDAC9; enzyme activity, inhibitor): > 10000 nM

NS(=O)(=O)c1ccc(-c2ccc(Nc3ccncc3)cc2)cc1
IC50 (CA9; enzyme activity, inhibitor): 210 nM

O=C(Nc1cccc(Br)c1)c1ccc2c(c1)C(=O)NC2=O
IC50 (MAOB; enzyme activity, inhibitor): 180 nM

O=C(CCNC(=O)CNC(=O)CC(c1ccccc1)(c1ccccc1)c1ccccc1)NC[C@H]1CCCN(Cc2ccc(F)cc2)C1
IC50 (CHRM4; ligand displacement, radioligand; cell membranes): 13500 nM

COc1cc(/C=N/NC(=S)N/N=C/c2ccc(N(C)C)cc2)ccc1Oc1ccnc2cc(Cl)ccc12
IC50 (Pancreatic alpha-amylase; enzyme activity, inhibitor, absorbance): 50000 nM

O=C(N[C@@H](CSCc1ccccc1)C(=O)NO)c1ccccc1
IC50 (GLO1; enzyme activity, inhibitor): 5270 nM

COc1cc(/C=N/NC(=S)N/N=C/c2ccc(Br)cc2)ccc1Oc1ccnc2cc(Cl)ccc12
IC50 (Pancreatic alpha-amylase; enzyme activity, inhibitor, absorbance): 50500 nM

Cc1ccc(-c2ccccc2C=O)c(C)c1
IC50 (ALDH1A3; enzyme activity, inhibitor): 43500 nM

O=C(CCNC(=O)CNC(=O)CC(c1ccccc1)(c1ccccc1)c1ccccc1)NC[C@@H]1CCCN(Cc2cccnc2F)C1
IC50 (CHRM4; ligand displacement, radioligand; cell membranes): > 30000 nM

CS(=O)(=O)Nc1ccc(Nc2nc(-c3cc4ccccc4oc3=O)cs2)cc1Oc1ccccc1
IC50 (CA9; enzyme activity, inhibitor): 1690 nM

N=C(CCl)NCCC[C@H](NC(=O)c1ccc2cc(Br)ccc2n1)C(=O)NCc1ccccc1
IC50 (PADI4; enzyme activity, inhibitor, fluorescence; with preincubation): 1490 nM

COc1cc(/C=N/NC(=S)N/N=C/c2ccc(C=O)cc2)ccc1Oc1ccnc2cc(Cl)ccc12
IC50 (Pancreatic alpha-amylase; enzyme activity, inhibitor, absorbance): 58700 nM

N=C(CCl)NCCC[C@H](NC(=O)c1cccc(-c2ccc(O)cc2)c1)c1nc2ccccc2[nH]1
IC50 (PADI4; enzyme activity, inhibitor, fluorescence; with preincubation): 426 nM

Cc1ccc(-c2ccc(C=O)cc2)c(C)c1
IC50 (ALDH1A3; enzyme activity, inhibitor): 110 nM

O=C(O)CC(O)(CC(=O)O)C(=O)O
IC50 (Catechol O-methyltransferase (Comt, Rattus norvegicus, UniProt P22734); enzyme activity, inhibitor): 947000 nM

COc1cc(/C=N/NC(=S)N/N=C\c2ccc([N+](=O)[O-])cc2)ccc1Oc1ccnc2cc(Cl)ccc12
IC50 (Pancreatic alpha-amylase; enzyme activity, inhibitor, absorbance): 53000 nM

Cc1ccc(-c2cccc(C=O)c2)c(C)c1
IC50 (ALDH1A3; enzyme activity, inhibitor): 14900 nM

NS(=O)(=O)c1cccc(Nc2nc(-c3cc4cc(Br)ccc4oc3=O)cs2)c1
IC50 (CA9; enzyme activity, inhibitor): 1910 nM

CCCNS(=O)(=O)Nc1ncnc(OCCOc2ncc(Br)cn2)c1-c1ccc(Br)cc1
IC50 (Endothelin receptor type B (EDNRB, Homo sapiens, UniProt P24530); ligand displacement, radioligand; cell membranes): 1370 nM

CN1CCC(CNc2ccc3ncc(-c4cccc(OC(F)(F)F)c4)n3n2)CC1
IC50 (Histamine H1 receptor (HRH1, Homo sapiens, UniProt P35367); calcium signal, antagonist): 8450 nM

O=C(Nc1cccc(Cl)c1)c1ccc2c(c1)C(=O)NC2=O
IC50 (MAOB; enzyme activity, inhibitor): 290 nM

Cc1cc(O)c(-c2ccc([C@@H](C)CN(C)C)cc2)c2c1[nH]c(=O)c1sccc12
IC50 (Cyclin-dependent kinase 18, with cyclin Y (CDK18, Homo sapiens, UniProt Q07002); enzyme activity, inhibitor): > 1000 nM

N=C(CCl)NCCC[C@H](NC(=O)c1cccc(-c2ccc(B(O)O)cc2)c1)C(=O)NCc1ccccc1
IC50 (PADI4; enzyme activity, inhibitor, fluorescence; with preincubation): 708 nM

O=C(Nc1ccc(Cl)c(Br)c1)c1ccc2c(c1)C(=O)NC2=O
IC50 (MAOB; enzyme activity, inhibitor): 12 nM
